According to ChEMBL document CHEMBL5149972, “Novel Antimalarial Tetrazoles and Amides Active against the Hemoglobin Degradation Pathway in Plasmodium falciparum” (J Med Chem, 2021):
pEC50: −log10 of the molar value.

Assays:
Assay type in all cases: functional, organism-based
[1] = test system: Plasmodium falciparum; assay: Antiplasmodial activity against Plasmodium falciparum mature stage V gametocyte assessed as inhibition of female gametocyte formation by luciferase reporter assay
[2] = test system: Plasmodium falciparum; assay: Antiplasmodial activity against Plasmodium falciparum mature stage V gametocyte assessed as inhibition of male gametocyte formation by luciferase reporter assay
[3] = test system: Plasmodium falciparum; assay: (§1) Antiplasmodial activity against Rac-N-(Pyridin-3-yl(1-(o-tolyl)-1H-tetrazol-5-yl)methyl)-N-(3-(trifluoromethyl)benzyl)Cyclopropanamine resistant Plasmodium falciparum 3D7 clone F1-C1 ring-stage parasite assessed as parasite growth inhibition incubated for 72 hrs by SYBR Green and MitoTracker Deep Red FM dye based flow cytometry
Outline: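 Clonal 3D7-A10 lines recovered after single-step selection; ring stages at 0.2% parasitemia, 1% hematocrit in RPMI-1640 with 0.5% Albumax. 72 h exposure to a 10-point 2-fold dilution series in duplicate with DMSO controls, final DMSO <0.5%. Survival read by flow cytometry, SYBR Green as nuclear stain and MitoTracker Deep Red FM as vital dye. EC₅₀ and EC₉₀ reported with fold shift relative to parental 3D7-A10.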

[4] = test system: Plasmodium falciparum; assay: Antiplasmodial activity against chloroquine and piperaquine resistant Plasmodium falciparum Dd2-M343L mutant replaced with endogenous pfcrt locus with the recombinant Dd2 sequence and the PPQ resistance-conferring M343L at endogenous pfcrt Dd2 locus infected in human RBC assessed as parasite growth inhibition incubated for 72 hrs by SYBR Green dye based fluorescence assay; conditions: Erythrocyte
Outline: (§2)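 Gene-edited Dd2 lines with the endogenous pfcrt locus replaced by zinc-finger nuclease editing. Concentration-response curves run with technical duplicates at each concentration; values are the average of two biological replicates, with std dev given where more replicates were collected.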

[5] = test system: Plasmodium falciparum; assay: Antiplasmodial activity against chloroquine resistant Plasmodium falciparum Dd2-Dd2 mutant replaced with recombinant Dd2 sequence at endogenous pfcrt Dd2 locus infected in human RBC assessed as parasite growth inhibition incubated for 72 hrs by SYBR Green dye based fluorescence assay; conditions: Erythrocyte; outline: as §2
[6] = test system: Plasmodium falciparum; assay: Antiplasmodial activity against asexual blood stage Plasmodium falciparum 3D7 infected in human RBC assessed as parasite growth inhibition incubated for 72 hrs by SYBR Green dye based fluorescence assay; conditions: Plasmodium falciparum, 3D7, Erythrocyte, 72 h
Outline: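 Blood-stage cultures at 2% hematocrit, human O+ RBCs, RPMI 1640 + 25 mM HEPES, 0.5% Albumax-I, 23 mM bicarbonate, 92 μM hypoxanthine. Start at 0.5% parasitemia; 72 h at 37°C, 5% CO₂; freeze-thaw, then SYBR Green in saponin/Triton lysis buffer, 4 h RT dark; fluorescence ex 485/em 535 nm. 10-point curves, technical duplicates or triplicates, final 0.5% DMSO; four-parameter fit gives EC₅₀; mean ± std dev of biological replicates.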

[7] = test system: Plasmodium falciparum; assay: as §1, with “A10” for “F1-C1”
Outline: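 Resistant clonal lines were tested as ring stages at 0.2% parasitemia and 1% hematocrit in RPMI-1640 with 0.5% Albumax. A 10-point 2-fold dilution series was run in duplicate with DMSO controls, final DMSO <0.5%, for 72 h. Survival was read by flow cytometry with SYBR Green as nuclear stain and MitoTracker Deep Red as vital dye. EC50 and EC90 were derived.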

[8] = test system: Plasmodium falciparum; assay: Antiplasmodial activity against chloroquine, atovaquone and pyrimethamine resistant Plasmodium falciparum TM90C2B infected in human RBC assessed as parasite growth inhibition incubated for 72 hrs by SYBR Green dye based fluorescence assay; conditions: Erythrocyte

Cc1ccccc1-n1nnnc1C(c1cccnc1)N(Cc1cccc(C(F)(F)F)c1)C1CC1 (racemic)
pEC50 [1]: < 4.60 | pEC50 [2]: < 4.60 | pEC50 ([3]; 3D7 clone F1-C1, 72 h): 6.27 | EC90 ([3]; 3D7 clone F1-C1, time 72 hrs): 1000 nM | pEC50 [4]: 4.42 | pEC50 [5]: 6.35 | pEC50 [6]: 6.42 | pEC50 ([7]; 3D7 clone A10, 72 h): 6.52 | EC90 ([7]; 3D7 clone A10, time 72 hrs): 590 nM | pEC50 [8]: 6.34
